Measured values: article PMC5576721 (Biochemistry, 2015)
“Also recorded” adds a separate entry of the source.

Tests used:
core^SP [1] = assay: SEC titration of C34-AL647 into core^SP; format: binding, HIV-1
core^S [2] = assay: Circular dichroism of core^S with and without C34; design: species or system HIV-1
core^S [3] = assay: SEC titration of C34-AL647 into core^S; format: binding, HIV-1; details: fits of 280 and 609+650 nm peak areas
6-helix = assay: SEC-MALS binding stoichiometry with 6-helix; design: species or system HIV-1; details: 5-fold molar excess C34, 200 μg 6-helix, 10 mM Tris-HCl pH 7.6, 150 mM NaCl
core^SP [4] = assay: SEC-MALS and SEC displacement of C38 / C38-AL647 from core^SP; format: binding, HIV-1; details: 5-fold molar excess C34, SEC–MALS, confirmed with core^SP-AL647
HIV-1 fusion = details: ref [17] Markosyan et al.; cited from earlier work
core^SP [5] = assay: Circular dichroism of core^SP with and without C34; design: species or system HIV-1; details: core^SP 2.5 μM trimer, 5-fold excess C34, buffer A pH 7.6, 20 °C
Method in brief: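 CoreSP (N-HR and C-HR peptides counted as one unit) is used at 2.5 μM trimer, alone or with a 5-fold molar excess of C34, in 10 mM Tris-HCl pH 7.6 with 150 mM NaCl. Spectra are recorded at 20 °C in a 0.1 cm path-length flat cell. α-Helical content is estimated by CDNN.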

N-Cys core^S = assay: DEER EPR of N-Cys core^S with and without C34; design: species or system HIV-1; details: 50 μM subunits, 1.2-fold molar excess C34, Q-band, 50 K
core^S [6] = assay: SEC-MALS binding stoichiometry with core^S; design: species or system HIV-1
5-helix [7] = details: 5-fold molar excess C34, 200 μg 5-helix, 10 mM Tris-HCl pH 7.6, 150 mM NaCl
5-helix [8] = test system: 5-helix
core^S [9] = assay: ITC with core^S; format: binding, HIV-1; details: C34 0.05–0.1 mM into 5–10 μM core^S, 10 mM Tris-HCl pH 7.6, 150 mM NaCl, 25 °C, iTC200
core^S [10] = assay: Native-PAGE band shift with core^S; format: binding, HIV-1; details: 10 μM core^S, 30 min, room temperature, 20% homogeneous gel
[11] = biological target: single-chain six-helix bundle (6-helix) (HIV-1) (UniProt P04578); assay: SEC-MALS
[12] = biological target: single-chain five-helix bundle (5-helix) (HIV-1) (UniProt P04578); assay: SEC-MALS
[13] = biological target: the molecule itself; assay: composition gradient–MALS

With Ac-C-HR^628–661-NH2 [C34] the “equilibrium constant for the exchange reaction of C34 with C38” value (core^SP [1]; core^SP, value in discussion) was 0.9, the “cooperativity of exchange with core^SP” value (core^SP [1]; fits of 609+650 nm peak areas) was “no evidence of any cooperativity” and the “increase in helicity of core^S on C34 binding” value (core^S [2]; core^S 7 μM trimer, 5-fold molar excess C34, buffer A pH 7.6, 20 °C) was ~ 18%. For the same molecule, the “additional residues in helical conformation of core^S trimer” value (core^S [2]; two C34 bound, two C28 C-HR displaced, 5-fold molar excess C34) was 30 residues, the “cooperativity of binding to core^S” value (core^S [3]) was “no evidence of any cooperativity” and the “binding to 6-helix (stoichiometry)” value (6-helix) was “weak binding of C34 as a 1:1 complex”. For the same molecule, the “displacement of C38 from core^SP” value (core^SP [4]) was “binding of C34 to core^SP is accompanied by displacement of C38”, the “time window of fusion inhibitory activity” value (HIV-1 fusion) was “can extend from the point at which the prehairpin intermediate of gp41 becomes accessible through the formation of late prebundle intermediates and labile pore formation, but not after irreversible formation of the six-helix bundle” and the “change in helicity of core^SP on C34 binding” value (core^SP [5]) was “no change in helicity”. For the same molecule, the “effect of C34 on DEER dipolar evolution data / P(r) of N-Cys core^S” value (N-Cys core^S) was “negligible effect”, the “binding stoichiometry with core^S” value (core^S [6]; 5-fold molar excess C34, 10 mM Tris-HCl pH 7.6, 150 mM NaCl) was “one core^S trimer to two C34 peptides with no dissociation of the core^S trimer; also recorded: binding of two C34 molecules to one core^S trimer” and the “evidence for a 1:3 core^S–(C34)3 complex” value (core^S [6]; SEC–MALS and band-shift assays) was “no evidence of the existence of a 1:3 core^S–(C34)3 complex”. For the same molecule, the “binding to 5-helix (stoichiometry)” value (5-helix [7]) was “binds with a 1:1 stoichiometry”, the “binding to 5-helix by native-PAGE” value (5-helix [8]; native-PAGE, room temperature) was “binding of C34 is clearly evident” and the “stoichiometry of binding to 5-helix by native-PAGE” value (5-helix [8]; positive control) was 1:1 stoichiometry of binding. For the same molecule, the “heat signature in ITC with core^S” value (core^S [9]) was “did not yield a heat signature” and the “binding to core^S by native-PAGE” value (core^S [10]) was “even at 3:1 and 3:2 core^S:C34 ratios (Figure 4C) a significant amount of complex comprising two C34 molecules bound to one core^S trimer is formed; also recorded: binding of C34 is clearly evident”.

With “C34 peptide (chemically synthesized, Ac-C-HR^628–661-NH2) (from UniProt P04578 628-661)” the stoichiometry N (C34 per 6-helix) [11] was 1 and the stoichiometry N (C34 per 5-helix) [12] was 1.

B1: core^S (N34^546–579-(L6)-C28^628–655), homotrimeric six-helix bundle of gp41 (domain or fragment)
chain: SGIVQQQNNLLRAIEAQQHLLQLTVWGIKQLQARSGGRGGWMEWDREINNYTSLIHSLIEESQNQQEK
With B1 the Kd [13] was less than 250 nM.
